Experiments:
[1] = Selectivity index, ratio of CC50 for human A549 cells to MIC50 for Mycobacterium tuberculosis H37Rv […]; assay type: functional
How it was run: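 Selectivity index computed as CC50 in A549 cells divided by MIC50 against H37Rv.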

[2] = Cytotoxicity against human A549 cells assessed as inhibition of cell proliferation incubated for 4 days by Coulter counter based assay
How it was run: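 A549 cells seeded at 7500 per well; serially diluted compounds added 24 h later; 4 days at 37 °C; cells trypsinized and counted by Coulter Counter; CC50 (50% proliferation vs untreated) obtained by extrapolation; mean ± SEM of two or three independent tests.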

[3] = system: Mycobacterium tuberculosis; assay: Antimycobacterial activity against Mycobacterium tuberculosis H37Rv […] assessed as inhibition of microbial growth incubated for 5 days by resazurin reduction microplate assay; assay type: functional; conditions: 120 h
How it was run: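 H37Rv grown in 7H9 with OADC, 0.5% glycerol, 0.02% tyloxapol at 37 °C to mid-exponential phase (OD600 0.4−0.8), diluted to OD600 0.001 (~2 × 10^4 CFU/mL) in 7H9S with 0.5% DMSO; serially diluted compounds; 5 days at 37 °C, then resazurin plus Tween 80; fluorescence (ex 530/em 580 nm) read 30 h later; MIC50 from signal relative to no-inhibitor minus no-bacteria controls.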

[4] = Inhibition of N-terminal hexa-histidine tagged Mycobacterium tuberculosis HGPRT expressed in Escherichia coli BL-21(DE3) using PRib-PP substrate and guanine
[5] = system: Mycobacterium tuberculosis; assay: Potency index, ratio of Ki for GMP to Ki for compound against N-terminal hexa-histidine tagged Mycobacterium tuberculosis HGPRT expressed in Escherichia coli BL-21(DE3) using PRib-PP substrate and guanine
[6] = target: T1, Hypoxanthine-guanine phosphoribosyltransferase (Homo sapiens, UniProt P00492); assay: Inhibition of human HGPRT
T1 sequence (P00492 whole entry): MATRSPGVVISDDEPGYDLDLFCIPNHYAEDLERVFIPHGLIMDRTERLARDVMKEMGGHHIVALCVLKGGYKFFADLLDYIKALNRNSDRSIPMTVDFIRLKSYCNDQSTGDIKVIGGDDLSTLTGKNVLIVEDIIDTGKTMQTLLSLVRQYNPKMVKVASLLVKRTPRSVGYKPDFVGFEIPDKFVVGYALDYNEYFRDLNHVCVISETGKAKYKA

[7] = Inhibition of Mycobacterium tuberculosis HGPRT
[8] = Inhibition of Escherichia coli HGPRT
[9] = Selectivity index, ratio of Ki for human HGPRT to Ki for N-terminal hexa-histidine tagged Mycobacterium tuberculosis HGPRT

| SMILES | Selectivity Index [1] | MIC50 [3] | Ki [4] | Ki [6] | other results |
| --- | --- | --- | --- | --- | --- |
| CCOC(=O)[C@H](Cc1ccccc1)NP(=O)(CCN(CCN(CCP(=O)(N[C@@H](Cc1ccccc1)C(=O)OCC)N[C@@H](Cc1ccccc1)C(=O)OCC)CCP(=O)(N[C@@H](Cc1ccccc1)C(=O)OCC)N[C@@H](Cc1ccccc1)C(=O)OCC)CCn1cnc2c(=O)[nH]c(N)nc21)N[C@@H](Cc1ccccc1)C(=O)OCC | >67 | 4.5 µM |  |  | CC50 at 96 h [2]: > 300 µM |
| Nc1nc2c(ncn2CC(COCCP(=O)(O)O)OCCP(=O)(O)O)c(=O)[nH]1 (stereo not drawn) |  |  | 0.69 µM |  | Ratio Ki [5]: 28 |
| O=c1[nH]cnc2c1ncn2CC(COCCP(=O)(O)O)OCCP(=O)(O)O (stereo not drawn) |  |  | > 50 µM | 4 µM |  |
| O=c1[nH]cnc2c1ncn2CCN(CCN(CCP(=O)(O)O)CCP(=O)(O)O)CCP(=O)(O)O |  |  | 1.13 µM | 0.01 µM |  |
| Nc1nc2c(ncn2CCN(CCN(CCO)CCP(=O)(O)O)CCP(=O)(O)O)c(=O)[nH]1 |  |  | 1.6 µM | 0.03 µM |  |
| Nc1nc2c(ncn2[C@@H]2O[C@H](COP(=O)(O)O)[C@@H](O)[C@H]2O)c(=O)[nH]1 |  |  |  |  | Ki [7]: 20 µM; Ki [8]: 526 µM |
| O=c1[nH]cnc2c1ncn2CCOCCP(=O)(O)O |  |  | 18 µM |  |  |
| O=c1[nH]cnc2c1ncn2CCN(CCN(CCCO)CCP(=O)(O)O)CCP(=O)(O)O |  |  | 22.7 µM | 1.64 µM | Ratio Ki [9]: 14 |
| O=c1[nH]cnc2c1ncn2CC(COCP(=O)(O)O)COCP(=O)(O)O |  |  | 7.7 µM |  |  |
| CCOC(=O)[C@H](Cc1ccccc1)NP(=O)(COCC(COCP(=O)(N[C@@H](Cc1ccccc1)C(=O)OCC)N[C@@H](Cc1ccccc1)C(=O)OCC)Cn1cnc2c(=O)[nH]c(N)nc21)N[C@@H](Cc1ccccc1)C(=O)OCC | >27 | 11 µM |  |  |  |
| CCOC(=O)[C@H](Cc1ccccc1)NP(=O)(CCN(CCN(CCP(=O)(N[C@@H](Cc1ccccc1)C(=O)OCC)N[C@@H](Cc1ccccc1)C(=O)OCC)CCP(=O)(N[C@@H](Cc1ccccc1)C(=O)OCC)N[C@@H](Cc1ccccc1)C(=O)OCC)CCn1cnc2c(=O)[nH]cnc21)N[C@@H](Cc1ccccc1)C(=O)OCC | >6 | 4.5 µM |  |  | CC50 at 96 h [2]: 28 µM |
| Nc1nc2c(ncn2CCN(CCN(CCP(=O)(O)O)CCP(=O)(O)O)CCP(=O)(O)O)c(=O)[nH]1 |  |  | 1.6 µM | 0.03 µM |  |
| Nc1nc2c(ncn2CC(COCP(=O)(O)O)COCP(=O)(O)O)c(=O)[nH]1 |  |  | 0.77 µM |  | Ratio Ki [5]: 28 |
| O=c1[nH]cnc2c1ncn2CCN(CCOCCP(=O)(O)O)CCP(=O)(O)O |  |  | > 50 µM |  |  |
| Nc1nc2c(ncn2CCOCCP(=O)(O)O)c(=O)[nH]1 |  |  | 1.76 µM |  |  |
| O=c1[nH]cnc2c1ncn2CCN(CCN(CCO)CCP(=O)(O)O)CCP(=O)(O)O |  |  | 22.5 µM | 0.5 µM |  |
| CCOC(=O)[C@H](Cc1ccccc1)NP(=O)(CCOCC(Cn1cnc2c(=O)[nH]cnc21)OCCP(=O)(N[C@@H](Cc1ccccc1)C(=O)OCC)N[C@@H](Cc1ccccc1)C(=O)OCC)N[C@@H](Cc1ccccc1)C(=O)OCC (stereo partly drawn) | >6 | 15 µM |  |  | CC50 at 96 h [2]: 90 µM |
| Nc1nc2c(ncn2CCN(CCOCCP(=O)(O)O)CCP(=O)(O)O)c(=O)[nH]1 |  |  | 1.4 µM |  |  |
| CCOC(=O)[C@H](Cc1ccccc1)NP(=O)(COCC(COCP(=O)(N[C@@H](Cc1ccccc1)C(=O)OCC)N[C@@H](Cc1ccccc1)C(=O)OCC)Cn1cnc2c(=O)[nH]cnc21)N[C@@H](Cc1ccccc1)C(=O)OCC | >13 | 7.5 µM |  |  |  |
| CCOC(=O)[C@H](Cc1ccccc1)NP(=O)(CCOCC(Cn1cnc2c(=O)[nH]c(N)nc21)OCCP(=O)(N[C@@H](Cc1ccccc1)C(=O)OCC)N[C@@H](Cc1ccccc1)C(=O)OCC)N[C@@H](Cc1ccccc1)C(=O)OCC (stereo partly drawn) | >11 | 9 µM |  |  |  |
| CCOC(=O)[C@H](Cc1ccccc1)NP(=O)(CCN(CCO)CCN(CCn1cnc2c(=O)[nH]cnc21)CCP(=O)(N[C@@H](Cc1ccccc1)C(=O)OCC)N[C@@H](Cc1ccccc1)C(=O)OCC)N[C@@H](Cc1ccccc1)C(=O)OCC | >19.5 | 8 µM |  |  | CC50 at 96 h [2]: 156 µM |
| Nc1nc2c(ncn2CCN(CCN(CCCO)CCP(=O)(O)O)CCP(=O)(O)O)c(=O)[nH]1 |  |  | 15.9 µM | 0.04 µM | Ratio Ki [9]: 400 |
| CCOC(=O)[C@H](Cc1ccccc1)NP(=O)(CCN(CCO)CCN(CCn1cnc2c(=O)[nH]c(N)nc21)CCP(=O)(N[C@@H](Cc1ccccc1)C(=O)OCC)N[C@@H](Cc1ccccc1)C(=O)OCC)N[C@@H](Cc1ccccc1)C(=O)OCC | >43 | 4.5 µM |  |  | CC50 at 96 h [2]: 193 µM |

— ChEMBL document CHEMBL3576832, “First Crystal Structures of Mycobacterium tuberculosis 6-Oxopurine Phosphoribosyltransferase: Complexes with GMP and Pyrophosphate and with Acyclic Nucleoside Phosphonates Whose Prodrugs Have Antituberculosis Activity” (J Med Chem, 2015)
